The source made the active and inactive calls. The calls are words filed in the database; no cut-off is given here.
Key:
HUVEC [1] = test: Antiangiogenic activity against HUVEC assessed as inhibition of capillary-like tube formation at 3 ug/ml after 15 hrs by Matrigel assay relative to control; format: functional; conditions: Homo sapiens
Procedure, shortened: (§1)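 HUVECs were grown in M199 with 20% FBS, 1% penicillin/streptomycin, 0.01% heparin and ECGS on 0.2% gelatin-coated plates at 37 °C in 5% CO2. For the assay, 1 × 10^4 cells were suspended in medium containing compound and added onto polymerized Matrigel at 37 °C. Cultures were photographed at ×100 and tubes counted. Values were normalized to solvent controls (100%), n = 3, mean ± SD.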

HUVEC [2] = test: Cytotoxicity against HUVEC assessed as cell viability at 3 to 30 ug/ml after 48 hrs by MTT assay; format: cell-based; conditions: human
Procedure, shortened: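 HUVECs were grown on gelatin-coated plates to 80% confluency, then treated for 48 h alongside a 0.1% DMSO control. MTT was added to a final 0.05% for 3 h at 37 °C. Formazan was dissolved in DMSO and read at 570 nm against 630 nm reference. Viability was expressed as a percentage of untreated cells.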

HUVEC [3] = test: Antiangiogenic activity against HUVEC assessed as inhibition of capillary-like tube formation at 30 ug/ml after 15 hrs by Matrigel assay relative to control; format: functional; conditions: Homo sapiens; procedure, shortened: as §1
HUVEC [4] = test: Antiangiogenic activity against HUVEC assessed as inhibition of capillary-like tube formation at 3 to 30 ug/ml after 15 hrs by Matrigel assay relative to control; format: functional, cell-based; conditions: Homo sapiens; procedure, shortened: as §1
HUVEC [5] = test: Cytotoxicity against HUVEC at 3 to 30 ug/ml by LDH release assay; format: cell-based; conditions: human

COC(=O)[C@@]1(C)[C@@H](OC(C)=O)CC[C@@]2(C)[C@H]1[C@@H](O)C(=O)[C@H]1[C@@H](C)/C(=C/C(=O)N(C)CCO)CC[C@@H]12
inhibition (HUVEC [1]): Active | Activity (HUVEC [2]): Non-toxic

COC(=O)[C@@]1(C)CCC[C@@]2(C)[C@H]1CC(=O)[C@H]1[C@@H](C)/C(=C/C(=O)N(C)CCO)CC[C@@H]12
inhibition (HUVEC [1]): Active | Activity (HUVEC [2]): Non-toxic

COc1cc(/C=C/C(=O)CC(=O)/C=C/c2ccc(O)c(OC)c2)ccc1O [CURCUMIN]
inhibition at 3 µg/mL (HUVEC [1]): 45%

COC(=O)[C@@]1(C)[C@@H](OC(C)=O)CC[C@@]2(C)[C@H]1CC(=O)[C@H]1[C@@H](C)/C(=C/C(=O)N(C)CCO)CC[C@@H]12
inhibition at 30 µg/mL (HUVEC [3]): 4.5% | inhibition (HUVEC [4]): Active | Activity (HUVEC [5]): Toxic | inhibition at 3 µg/mL (HUVEC [1]): 42% | Activity (HUVEC [2]): Non-toxic

COC(=O)[C@]1(C)[C@@H]2CC[C@H]3[C@@H](C)/C(=C/C(=O)N(C)CCO)CC[C@@H]3[C@@]2(C)CC[C@@H]1O
inhibition (HUVEC [1]): Active | Activity (HUVEC [2]): Non-toxic

COC(=O)[C@@]1(C)CCC[C@@]2(C)[C@H]1[C@@H](O)C(=O)[C@H]1[C@@H](C)/C(=C/C(=O)N(C)CCO)CC[C@@H]12
inhibition (HUVEC [1]): Active | Activity (HUVEC [2]): Non-toxic

COC(=O)[C@]1(C)[C@@H]2CC(=O)[C@H]3[C@@H](C)/C(=C/C(=O)N(C)CCO)CC[C@@H]3[C@@]2(C)CC[C@@H]1O
inhibition (HUVEC [1]): Active | Activity (HUVEC [2]): Non-toxic

From ChEMBL document CHEMBL3098002, “Cassaine diterpene alkaloids from Erythrophleum fordii and their anti-angiogenic effect” (Bioorg Med Chem Lett, 2014)
